Results from ChEMBL document CHEMBL1240473, “Synthesis and bioassay of aminosulfonyl-1,3,4-oxadiazoles and their interconversion to 1,3,4-thiadiazoles” (2010).
Values after ≈ are worked out from the molar mass of the structure shown.

Assays:
Type in all cases: functional
[1] = tested on: Proteus vulgaris; experiment: Antimicrobial activity against Proteus vulgaris NCIM 2027 at 200 ug/disk after 24 hrs by agar disc-diffusion method; conditions: NCIM 2027, 24 h, read-out: DIZ
[2] = tested on: Fusarium solani; experiment: Antimicrobial activity against Fusarium solani NCIM 1330 at 200 ug/disk after 48 hrs by agar disc-diffusion method; conditions: NCIM 1330, 48 h, read-out: DIZ
Procedure, shortened: (§1)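 Agar disc diffusion with NCIM strains. Sterile 6 mm filter-paper discs were moistened with compound in DMSO at 100 or 200 per disc and placed on agar plates pre-inoculated with each organism. Plates were incubated at 37 °C. Growth-inhibition zone diameter was read at 24 h for bacteria and 48 h for fungi.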

[3] = tested on: Fusarium solani; experiment: Antimicrobial activity against Fusarium solani NCIM 1330 at 100 ug/disk after 48 hrs by agar disc-diffusion method; conditions: NCIM 1330, 48 h, read-out: DIZ; procedure, shortened: as §1
[4] = tested on: Bacillus subtilis; experiment: Antimicrobial activity against Bacillus subtilis NCIM 2063 at 100 ug/disk after 24 hrs by agar disc-diffusion method; conditions: NCIM 2063, 24 h, read-out: DIZ; procedure, shortened: as §1
[5] = tested on: Bacillus subtilis; experiment: Antimicrobial activity against Bacillus subtilis NCIM 2063 at 200 ug/disk after 24 hrs by agar disc-diffusion method; conditions: NCIM 2063, 24 h, read-out: DIZ; procedure, shortened: as §1
[6] = tested on: Aspergillus niger; experiment: Antimicrobial activity against Aspergillus niger NCIM 596 at 100 ug/disk after 48 hrs by agar disc-diffusion method; conditions: NCIM 596, 48 h, read-out: DIZ; procedure, shortened: as §1
[7] = Antioxidant activity assessed as nitric oxide scavenging activity at 100 uM after 120 min by Griess assay
Procedure, shortened: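 Sodium nitroprusside (5 mM) in phosphate buffer pH 7.4 was incubated with test compound dissolved in dioxane/methanol at 25 °C for 120 min. A solvent-only control was run in parallel. Aliquots were mixed 1:1 with Griess reagent (1% sulfanilamide, 0.1% N-naphthylethylenediamine dihydrochloride, 2% o-phosphoric acid in water).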

[8] = tested on: Aspergillus niger; experiment: Antimicrobial activity against Aspergillus niger NCIM 596 at 200 ug/disk after 48 hrs by agar disc-diffusion method; conditions: NCIM 596, 48 h, read-out: DIZ; procedure, shortened: as §1
[9] = tested on: Klebsiella pneumoniae; experiment: Antimicrobial activity against Klebsiella pneumoniae NCIM 2957 at 100 ug/disk after 24 hrs by agar disc-diffusion method; conditions: NCIM 2957, 24 h, read-out: DIZ; procedure, shortened: as §1
[10] = tested on: Proteus vulgaris; experiment: Antimicrobial activity against Proteus vulgaris NCIM 2027 at 100 ug/disk after 24 hrs by agar disc-diffusion method; conditions: NCIM 2027, 24 h, read-out: DIZ
[11] = tested on: Curvularia lunata; experiment: Antimicrobial activity against Curvularia lunata NCIM 716 at 200 ug/disk after 48 hrs by agar disc-diffusion method; conditions: NCIM 716, 48 h, read-out: DIZ; procedure, shortened: as §1
[12] = tested on: Klebsiella pneumoniae; experiment: Antimicrobial activity against Klebsiella pneumoniae NCIM 2957 at 200 ug/disk after 24 hrs by agar disc-diffusion method; conditions: NCIM 2957, 24 h, read-out: DIZ; procedure, shortened: as §1
[13] = tested on: Radical scavenging activity; experiment: Antioxidant activity assessed as DPPH free radical scavenging activity at 100 uM after 20 mins
Procedure, shortened: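 Compound solutions were added to DPPH in dioxane/ethanol and kept at ambient temperature for 20 min, then absorbance was read at 517 nm. Percent inhibition = (A_control − A_sample)/A_control × 100, […].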

[14] = tested on: Staphylococcus aureus; experiment: Antimicrobial activity against Staphylococcus aureus NCIM 5021 at 200 ug/disk after 24 hrs by agar disc-diffusion method; conditions: NCIM 5021, 24 h, read-out: DIZ; procedure, shortened: as §1
[15] = tested on: Staphylococcus aureus; experiment: Antimicrobial activity against Staphylococcus aureus NCIM 5021 at 100 ug/disk after 24 hrs by agar disc-diffusion method; conditions: NCIM 5021, 24 h, read-out: DIZ; procedure, shortened: as §1
[16] = tested on: Curvularia lunata; experiment: Antimicrobial activity against Curvularia lunata NCIM 716 at 100 ug/disk after 48 hrs by agar disc-diffusion method; conditions: NCIM 716, 48 h, read-out: DIZ; procedure, shortened: as §1
[17] = tested on: Fusarium solani; experiment: Antimicrobial activity against Fusarium solani NCIM 1330 after 48 hrs by microdilution susceptibility method; conditions: NCIM 1330, 48 h
Procedure, shortened: (§2)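 Broth microdilution MIC with NCIM strains. Compounds and the references (chloramphenicol, antibacterial; ketoconazole, antifungal) were dissolved in DMSO at 800 and diluted two-fold from 400 down to 6.25. Wells were inoculated with the microbial suspension and incubated at 36 °C, 24 h for bacteria and 48 h for fungi. MIC was the lowest concentration with no visible growth.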

[18] = tested on: Curvularia lunata; experiment: Antimicrobial activity against Curvularia lunata NCIM 716 after 48 hrs by microdilution susceptibility method; conditions: NCIM 716, 48 h; procedure, shortened: as §2
[19] = tested on: Aspergillus niger; experiment: Antimicrobial activity against Aspergillus niger NCIM 596 after 48 hrs by microdilution susceptibility method; conditions: NCIM 596, 48 h; procedure, shortened: as §2

SMILES	zone of inhibition at 200 µg/disc [1] [mm]	zone of inhibition at 200 µg/disc [2] [mm]	zone of inhibition at 100 µg/disc [3] [mm]	zone of inhibition at 100 µg/disc [4] [mm]	zone of inhibition at 200 µg/disc [5] [mm]	zone of inhibition at 100 µg/disc [6] [mm]	Activity [7] [%]	zone of inhibition at 200 µg/disc [8] [mm]	zone of inhibition at 100 µg/disc [9] [mm]	zone of inhibition at 100 µg/disc [10] [mm]	zone of inhibition at 200 µg/disc [11] [mm]	zone of inhibition at 200 µg/disc [12] [mm]	Activity [13] [%]	zone of inhibition at 200 µg/disc [14] [mm]	zone of inhibition at 100 µg/disc [15] [mm]	zone of inhibition at 100 µg/disc [16] [mm]	MIC [17] [µg/mL]	MIC [18] [µg/mL]	MIC [19] [µg/mL]
Cc1ccc(NS(=O)(=O)Cc2nnc(-c3ccc(C)cc3)o2)cc1	9	15	12	9	10	10	54.3	12	7	7	16	8	58.1	12	10	14			
O=S(=O)(Cc1nnc(CS(=O)(=O)c2ccc(Cl)cc2)o1)Nc1ccc(Cl)cc1	14	19	17	12	14	16	69.4	18	11	13	18	13	71	15	13	14			
CC(=O)N1CCN(c2ccc(OCC3COC(Cn4ccnc4)(c4ccc(Cl)cc4Cl)O3)cc2)CC1 (centres undefined) [KETOCONAZOLE]		42	38			36		39			44					41	12.5 (≈ 23.5 µM)	6.25 (≈ 11.8 µM)	6.25 (≈ 11.8 µM)
O=S(=O)(Cc1nnc(-c2ccccc2)o1)Nc1ccccc1	8	13	11	9	11	12	63.5	16	7	6	15	9	62.3	13	10	13			
O=S(=O)(Cc1nnc(-c2ccc(Cl)cc2)o1)Nc1ccc(Cl)cc1	11	16	14	11	13	11	70.5	13	9	10	15	10	69.6	14	12	13			
O=S(=O)(Cc1nnc(-c2ccccc2)s1)Nc1ccccc1	16	24	22	18	20	19	25.4	21	14	15	25	17	27.8	22	19	24			
Cc1ccc(NS(=O)(=O)Cc2nnc(CS(=O)(=O)c3ccc(C)cc3)o2)cc1	12	18	14	11	13	13	57.2	15	10	10	17	12	58.6	15	12	15			
O=S(=O)(Cc1nnc(CS(=O)(=O)c2ccccc2)o1)Nc1ccccc1	14	16	13	12	15	14	66.8	17	11	12	20	12	64.7	14	13	16			
Cc1ccc(NS(=O)(=O)Cc2nnc(-c3ccc(C)cc3)s2)cc1	15	22	19	22	24	17	29.4	18	18	13	24	19	32.3	23	20	21			
O=C1O[C@H]([C@@H](O)CO)C(O)=C1O							96.9						95.4						
